Activity calls are given as the source filed them. No cut-off for these calls is given here.
Experiments:
Rattus norvegicus [1] = assay: Anxiolytic activity in Wistar rat assessed as time spent into open arms at 3 mg/kg, ip administered 60 mins before evaluation and measured during 5 mins by elevated plus-maze test; format: functional; conditions: route intraperitoneal
Summary of the method: (§1)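 Male Wistar rats, 6–8 weeks, 120–150 g, given test agents ip (2 ml/kg; vehicle saline with 1% tween 80 and 1% DMSO) 60 min before testing; WAY-100635 0.5 mg/kg ip 15 min before treatment where used. Maze: two open, two closed arms 50 × 10 cm, raised 50 cm; rat placed centrally facing open arm; 5 min video recording; mean ± S.E.M., n = 8.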

Rattus norvegicus [2] = assay: Anxiolytic activity in Wistar rat assessed as number of entries into open arms at 3 mg/kg, ip administered 60 mins before evaluation and measured during 5 mins by elevated plus-maze test; format: functional; conditions: route intraperitoneal; summary of the method: as §1
Rattus norvegicus [3] = assay: Anxiolytic activity in Wistar rat assessed as number of entries into closed arms at 3 mg/kg, ip administered 60 mins before evaluation and measured during 5 mins by elevated plus-maze test; format: functional; conditions: route intraperitoneal; summary of the method: as §1
Rattus norvegicus [4] = assay: Anxiolytic activity in Wistar rat assessed as total number of entries at 3 mg/kg, ip administered 60 mins before evaluation and measured during 5 mins by elevated plus-maze test; format: functional; conditions: route intraperitoneal; summary of the method: as §1
Rattus norvegicus [5] = assay: Anxiolytic activity in Wistar rat assessed as time spent into open arms at 5 mg/kg, ip administered 60 mins before evaluation and measured during 5 mins by elevated plus-maze test; format: functional; conditions: route intraperitoneal
Summary of the method: (§2)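 Male Wistar rats, 6–8 weeks, 120–150 g, housed at 25 ± 2 °C with free food and water. Dosed ip at 2 ml/kg in saline with 1% tween 80 and 1% DMSO, which alone served as control; n = 8. Maze arms 50 × 10 cm, 50 cm above floor. Rat placed centrally facing an open arm, recorded by camera between 9:00 and 15:00 h.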

Rattus norvegicus [6] = assay: Anxiolytic activity in Wistar rat assessed as number of entries into open arms at 5 mg/kg, ip administered 60 mins before evaluation and measured during 5 mins by elevated plus-maze test; format: functional; conditions: route intraperitoneal; summary of the method: as §2
Rattus norvegicus [7] = assay: Anxiolytic activity in Wistar rat assessed as number of entries into closed arms at 5 mg/kg, ip administered 60 mins before evaluation and measured during 5 mins by elevated plus-maze test; format: functional; conditions: route intraperitoneal; summary of the method: as §2
Rattus norvegicus [8] = assay: Anxiolytic activity in Wistar rat assessed as total number of entries at 5 mg/kg, ip administered 60 mins before evaluation and measured during 5 mins by elevated plus-maze test; format: functional; conditions: route intraperitoneal; summary of the method: as §2
Rattus norvegicus [9] = assay: Anxiolytic activity in ip dosed Wistar rat assessed as decrease in glyoxalase 1 activity in brain; format: functional; set-up: scale not given: the % may be the effect or the level left
Summary of the method: (§3)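 Rat brain homogenised at 20% in 0.1 M potassium phosphate pH 7.4 with 0.25 M sucrose; spun 800g then 10,500g (4 °C) to give post-mitochondrial supernatant for glutathione reductase, and further 36,000g 1 h for cytosol for glyoxalase 1 (modified Racker method); protein by Lowry with BSA standard.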

Rattus norvegicus [10] = assay: Anxiolytic activity in ip dosed Wistar rat assessed as decrease in glutathione reductase activity in brain; format: functional; set-up: scale not given: the % may be the effect or the level left; summary of the method: as §3
Rattus norvegicus [11] = assay: Anxiolytic activity in Wistar rat assessed as decrease in time spent into open arms treated ip 60 mins before evaluation and measured during 5 mins by elevated plus-maze test in presence of WAY-100635; format: functional; set-up: scale not given: the % may be the effect or the level left; summary of the method: as §1
Rattus norvegicus [12] = assay: Anxiolytic activity in Wistar rat assessed as decrease in extracellular serotonin level in brain at 3 mg/kg, ip relative to control; format: functional, organism-based; set-up: dose 3 mg/kg
Summary of the method: (§4)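 Male Wistar rats dosed ip (vehicle saline/1% tween 80/1% DMSO), WAY-100635 0.5 mg/kg ip 15 min prior where used; decapitated 1 h after dosing, brains frozen at -80 °C. Tissue sonicated in 0.4 M perchloric acid, citrate/phosphate/EDTA added, centrifuged 12,000g at 4 °C; supernatant run on reversed-phase C18 HPLC with fluorescence detection (ex 280, em 340 nm).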

Rattus norvegicus [13] = assay: Anxiolytic activity in Wistar rat assessed as decrease in extracellular serotonin level in brain at 3 mg/kg, ip in presence of WAY-100635 relative to control; format: functional; set-up: scale not given: the % may be the effect or the level left; conditions: route intraperitoneal; summary of the method: as §4
Rattus norvegicus [14] = assay: Anxiolytic activity in ip dosed Wistar rat assessed as decrease in extracellular serotonin level in brain coadministered with WAY-100635 relative to control; format: functional; set-up: scale not given: the % may be the effect or the level left; summary of the method: as §4
Rattus norvegicus [15] = assay: Anxiolytic activity in Wistar rat assessed as time spent into open arms at 1 mg/kg, ip administered 60 mins before evaluation and measured during 5 mins by elevated plus-maze test; format: functional; conditions: route intraperitoneal; summary of the method: as §2
Rattus norvegicus [16] = assay: Anxiolytic activity in Wistar rat assessed as number of entries into open arms at 1 mg/kg, ip administered 60 mins before evaluation and measured during 5 mins by elevated plus-maze test; format: functional; conditions: route intraperitoneal; summary of the method: as §2
Rattus norvegicus [17] = assay: Anxiolytic activity in Wistar rat assessed as number of entries into closed arms at 1 mg/kg, ip administered 60 mins before evaluation and measured during 5 mins by elevated plus-maze test; format: functional; conditions: route intraperitoneal; summary of the method: as §2
Rattus norvegicus [18] = assay: Anxiolytic activity in Wistar rat assessed as total number of entries at 1 mg/kg, ip administered 60 mins before evaluation and measured during 5 mins by elevated plus-maze test; format: functional; conditions: route intraperitoneal; summary of the method: as §2
Rattus norvegicus [19] = assay: Anxiolytic activity in Wistar rat assessed as blocked of time spent into open arms at 3 mg/kg, ip administered 60 mins before evaluation and measured during 5 mins by elevated plus-maze test in presence of 0.5 mg/kg, ip WAY-100635; format: functional, organism-based; summary of the method: as §1

Row | Compound | Activity (Rattus norvegicus [1]) [%] | Activity (Rattus norvegicus [2]) [%] | Activity (Rattus norvegicus [3]) | Activity (Rattus norvegicus [4]) | other results
1 | CCOC(=O)Nc1ccc(N2CCN(c3ccccc3Cl)CC2)cc1 | 58.98 | 30.27 | 9.75 | 13.98 | –
2 | CC(=O)Nc1ccc(N2CCN(c3ccccc3Cl)CC2)cc1 | 57.3 | 26.89 | 12.3 | 16.82 | –
3 | COc1ccccc1N1CCN(c2ccc(NC(=O)c3ccc(Cl)nc3)cc2)CC1 | 54.69 | 28.42 | 10.93 | 15.26 | –
4 | CC(=O)Nc1ccc(N2CCN(CCc3ccccc3)CC2)cc1 | 53.67 | 25.98 | 10.26 | 13.86 | –
5 | O=C1CC2(CCCC2)CC(=O)N1CCCCN1CCN(c2ncccn2)CC1 [BUSPIRONE] | – | – | – | – | Activity (Rattus norvegicus [5]): 85.56%; Activity (Rattus norvegicus [6]): 37.52%; Activity (Rattus norvegicus [7]): 8.91; Activity (Rattus norvegicus [8]): 14.26
6 | CCOC(=O)Nc1ccc(N2CCN(c3ccccc3OC)CC2)cc1 | 84.36 | 35.23 | 11.8 | 18.21 | Activity (Rattus norvegicus [9]): 17%; Activity (Rattus norvegicus [10]): 12%; Activity (Rattus norvegicus [11]): 20%; Activity (Rattus norvegicus [12]): Active; Activity (Rattus norvegicus [13]): 32%; Activity (Rattus norvegicus [14]): 24%
7 | O=C(Nc1ccc(N2CCN(CCc3ccccc3)CC2)cc1)c1ccc(Cl)nc1 | 50.58 | 22.9 | 11.17 | 14.48 | –
8 | COc1ccccc1N1CCN(c2ccc(NC(C)=O)cc2)CC1 | 58.77 | 28.74 | 9.01 | 15.45 | –
9 | CC(=O)Nc1ccc(N2CCN(c3ccccc3)CC2)cc1 | 62.67 | 29.42 | 10.08 | 14.28 | –
10 | CN1C(=O)CN=C(c2ccccc2)c2cc(Cl)ccc21 [DIAZEPAM] | – | – | – | – | Activity (Rattus norvegicus [15]): 105.36%; Activity (Rattus norvegicus [16]): 45.16%; Activity (Rattus norvegicus [17]): 10.13; Activity (Rattus norvegicus [18]): 18.47
11 | O=C(Nc1ccc(N2CCN(c3ccccc3Cl)CC2)cc1)c1ccc(Cl)nc1 | 53.67 | 24.56 | 9.8 | 12.98 | –
12 | CCOC(=O)Nc1ccc(N2CCN(CCc3ccccc3)CC2)cc1 | 53.94 | 28.49 | 9.91 | 13.85 | –
13 | CCOC(=O)Nc1ccc(N2CCN(c3ccccc3)CC2)cc1 | 87.6 | 40.64 | 9.19 | 15.48 | Activity (Rattus norvegicus [9]): 20%; Activity (Rattus norvegicus [10]): 15%; Activity (Rattus norvegicus [11]): 35%; Activity (Rattus norvegicus [19]): inactive; Activity (Rattus norvegicus [12]): Active; Activity (Rattus norvegicus [13]): 38%; Activity (Rattus norvegicus [14]): 30%
14 | O=C(Nc1ccc(N2CCN(c3ccccc3)CC2)cc1)c1ccc(Cl)nc1 | 56.94 | 27.48 | 11.94 | 16.46 | –

Source: ChEMBL document CHEMBL1152767, “Synthesis and pharmacological evaluation of new arylpiperazines N-[4-[4-(aryl) piperazine-1-yl]-phenyl]-amine derivatives: putative role of 5-HT1A receptors” (2009)
